Source: ChEMBL document CHEMBL1146866, “Structural determinants for the membrane interaction of novel bioactive undecapeptides derived from gaegurin 5” (J Med Chem, 2006)
Where a SMILES comes first, the peptide text is derived from it.

Key:
[1] = tested on: A549; experiment: Antitumor activity against human A549 cell line
[2] = tested on: SK-OV-3; experiment: Antitumor activity against human SKOV3 cell line; assay type: functional, cell-based
[3] = tested on: SK-MEL-2; experiment: Antitumor activity against human SK-MEL-2 cell line; assay type: functional, cell-based
[4] = tested on: HCT-116; experiment: Antitumor activity against human HCT116 cell line; assay type: functional, cell-based
[5] = tested on: A498; experiment: Antitumor activity against human A498 cell line
[6] = tested on: MCF7; experiment: Antitumor activity against human MCF7 cell line; assay type: functional, cell-based
[7] = tested on: NCI-H630; experiment: Antitumor activity against human NCI-H630 cell line; assay type: functional, cell-based
[8] = tested on: MKN-45; experiment: Antitumor activity against human MKN45 cell line; assay type: functional, cell-based
[9] = tested on: RBCs; experiment: Hemolytic activity against human red blood cells at 100 ug/ml; assay type: functional, Erythrocyte
Summary of the method: (§1)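 Human erythrocytes exposed to peptide. Hemolysis expressed as % relative to lysis by 0.2% Triton X-100.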

[10] = tested on: PC-3; experiment: Antitumor activity against human PC3 cell line; assay type: functional, cell-based
[11] = tested on: RBCs; experiment: Hemolytic activity against human red blood cells at 200 ug/ml; assay type: functional, Erythrocyte; summary of the method: as §1
[12] = tested on: RBCs; experiment: Hemolytic activity against human red blood cells at 400 ug/ml; assay type: functional, Erythrocyte; summary of the method: as §1
[13] = tested on: RBCs; experiment: Hemolytic activity against human red blood cells at 300 ug/ml; assay type: functional, Erythrocyte; summary of the method: as §1
[14] = tested on: MCF10; experiment: Antitumor activity against human MCF10a cell line

IC50 [1] [µM] | IC90 [1] [µM] | IC50 [2] [µM] | IC90 [2] [µM] | IC90 [3] [µM] | IC50 [4] [µM] | IC90 [4] [µM] | IC50 [5] [µM] | IC50 [6] [µM] | IC50 [7] [µM] | IC90 [7] [µM] | IC50 [8] [µM] | IC90 [8] [µM] | IC50 [10] [µM] | IC90 [10] [µM] | IC90 ([6]; read-out: IC90) [µM] | Compound | Activity [9] [%] | Activity [11] [%] | Activity [12] [%] | Activity [13] [%] | other results
57.1 | 89.1 | 15 | 23.4 | 18.2 | 44.4 | 89.1 | 54.1 | 72 | 16.4 | 25.1 | 13.7 | 24 | 17.1 | 22.9 | – | CC[C@H](C)[C@H](NC(=O)[C@H](C)NC(=O)[C@H](CS)NC(=O)[C@H](CCCCN)NC(=O)[C@@H](NC(=O)[C@H](CO)NC(=O)[C@@H]1CCCN1C(=O)[C@H](CC(C)C)NC(=O)[C@@H](NC(=O)[C@H](CCCCN)NC(=O)[C@H](CO)NC(=O)[C@H](C)NC(=O)[C@@H](NC(=O)[C@H](CCCCN)NC(=O)[C@H](Cc1ccccc1)NC(=O)[C@H](CC(C)C)NC(=O)[C@H](C)NC(=O)CNC(=O)[C@H](CC(C)C)NC(=O)[C@@H](N)Cc1ccccc1)C(C)C)C(C)C)C(C)C)C(=O)N[C@H](C(=O)N[C@@H](CCCCN)C(=O)N[C@@H](CCCCN)C(=O)N[C@@H](CS)C(=O)O)[C@@H](C)O (H-FLGALFKVASKVLPSVKCAITKKC-OH) | 6.8 | – | – | – | IC50 [3]: 18.6 µM; IC90 [6]: 93.3 µM
– | 0.041 | 0.005 | 0.071 | 0.037 | – | 0.008 | – | – | – | 0.372 | – | 0.204 | – | 0.832 | 0.015 | CC(=O)O[C@H]1C(=O)[C@@]2(C)[C@H]([C@H](OC(=O)c3ccccc3)[C@]3(O)C[C@H](OC(=O)[C@H](O)[C@@H](NC(=O)c4ccccc4)c4ccccc4)C(C)=C1C3(C)C)[C@]1(OC(C)=O)CO[C@@H]1C[C@@H]2O [PACLITAXEL] | – | – | – | – | IC90 [5]: 0.229 µM
– | – | – | – | – | – | – | – | – | – | – | – | – | – | – | – | H-FLGALFKVASK-OH | 6.06 | 6.06 | 6.21 | 6.06 | –
– | – | – | – | – | – | – | – | – | – | – | – | – | – | – | – | H-FLGALFKVASKVL-OH | 25.8 | – | – | – | –
330 | – | 119 | 166 | – | 114 | 170 | 169 | 157 | 102 | 117 | 113 | 151 | 137 | 195 | 229 | H-FLGALFKWASK-OH | 6.21 | 6.36 | 6.67 | 6.36 | IC50 [14]: 343 µM
82 | 102 | 71.1 | 89.1 | 46.8 | 23.5 | 56.2 | 56.5 | 59.6 | 58.6 | 81.3 | 63.8 | 85.1 | 95.5 | 112 | 110 | H-FLGWLFKVASK-OH | 6.52 | 6.82 | 9.24 | 7.12 | IC50 [3]: 23.5 µM; IC90 [5]: 83.2 µM; IC50 [14]: 240 µM
